Results taken from ChEMBL document CHEMBL1130321, “Synthesis and in vitro activity of 3 beta-substituted-3 alpha-hydroxypregnan-20-ones: allosteric modulators of the GABAA receptor” (J Med Chem, 1997).

How the values were obtained:
[1] = biological target: GABA-A receptor; anion channel; assay: Ability to allosterically modulate the binding of [35S]TBPS to gamma-aminobutyric-acid A receptor in rat brain cortical P2 membranes.; format: cell membranes, Membrane
In short: (§1)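 Rat cortical P2 membranes washed in 200 mM NaCl/50 mM Na-K phosphate pH 7.4. Incubated with 2 nM [35S]TBPS, 5 µM GABA and compound at nine concentrations from 1 nM to 10 µM final (DMSO 0.5% final), 90 min at room temperature. Nonspecific binding was defined with 2 µM unlabeled TBPS. Read-out was filtration and scintillation counting. IC50 and Imax came from partial or full inhibition fits chosen by F-test. Values are mean ± SEM of 3-9 experiments.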

[2] = species: Rattus norvegicus; assay: Percent of maximal extent of inhibition was calculated by fitting [35S]TBPS inhibition data to a sigmoid function (rat brain cortical P2 membranes).; format: functional; in short: as §1
[3] = biological target: T1, GABA-A receptor; alpha-1/beta-2/gamma-2 (Homo sapiens, UniProt P14867+P18507+P47870); assay: Potentiation of GABA-activated currents in Xenopus oocytes expressing cloned human alpha-1-beta-2-gamma-2L subunits of GABA-A receptor; format: functional, cell-based, Oocyte
T1 sequence (P14867 whole entry): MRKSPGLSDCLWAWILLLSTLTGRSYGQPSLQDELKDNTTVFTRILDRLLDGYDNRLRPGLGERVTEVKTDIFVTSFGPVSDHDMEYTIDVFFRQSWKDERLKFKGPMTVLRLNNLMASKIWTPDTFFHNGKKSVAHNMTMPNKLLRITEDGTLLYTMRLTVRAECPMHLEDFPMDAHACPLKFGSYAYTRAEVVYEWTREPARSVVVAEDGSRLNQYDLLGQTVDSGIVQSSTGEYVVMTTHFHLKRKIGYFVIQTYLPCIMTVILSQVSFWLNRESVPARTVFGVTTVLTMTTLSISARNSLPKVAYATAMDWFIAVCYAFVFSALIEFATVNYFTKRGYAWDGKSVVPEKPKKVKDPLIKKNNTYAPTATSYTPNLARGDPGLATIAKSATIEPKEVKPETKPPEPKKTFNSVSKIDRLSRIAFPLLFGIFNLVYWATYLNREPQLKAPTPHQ
T1 sequence (P47870 whole entry): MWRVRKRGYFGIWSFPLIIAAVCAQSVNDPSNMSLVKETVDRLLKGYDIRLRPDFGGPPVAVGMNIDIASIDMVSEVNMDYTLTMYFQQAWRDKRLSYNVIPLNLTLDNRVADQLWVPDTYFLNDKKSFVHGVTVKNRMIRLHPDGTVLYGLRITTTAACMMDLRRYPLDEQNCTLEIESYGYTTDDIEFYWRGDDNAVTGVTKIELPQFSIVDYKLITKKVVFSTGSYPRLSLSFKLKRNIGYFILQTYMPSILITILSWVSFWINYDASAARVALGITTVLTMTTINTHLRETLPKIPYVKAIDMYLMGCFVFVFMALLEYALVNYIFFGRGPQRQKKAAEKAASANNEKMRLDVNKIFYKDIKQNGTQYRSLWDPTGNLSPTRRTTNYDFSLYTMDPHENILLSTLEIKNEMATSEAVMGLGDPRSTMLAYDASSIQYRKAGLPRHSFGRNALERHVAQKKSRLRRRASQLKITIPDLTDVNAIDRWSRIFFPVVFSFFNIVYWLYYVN
T1 sequence (P18507 whole entry): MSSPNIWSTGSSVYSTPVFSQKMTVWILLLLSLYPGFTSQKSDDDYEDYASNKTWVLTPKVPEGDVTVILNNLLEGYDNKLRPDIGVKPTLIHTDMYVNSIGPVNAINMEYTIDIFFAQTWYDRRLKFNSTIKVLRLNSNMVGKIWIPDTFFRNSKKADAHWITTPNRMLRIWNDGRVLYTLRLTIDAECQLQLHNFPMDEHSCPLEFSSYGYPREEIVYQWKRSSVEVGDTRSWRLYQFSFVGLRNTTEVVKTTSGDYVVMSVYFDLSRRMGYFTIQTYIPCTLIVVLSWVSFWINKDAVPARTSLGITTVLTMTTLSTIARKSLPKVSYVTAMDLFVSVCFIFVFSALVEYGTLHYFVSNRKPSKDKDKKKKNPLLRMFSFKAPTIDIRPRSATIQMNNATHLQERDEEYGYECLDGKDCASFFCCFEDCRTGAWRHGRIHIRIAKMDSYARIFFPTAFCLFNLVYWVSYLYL
In short: (§2)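 Xenopus oocytes were injected with human α1, β2 and γ2L cRNAs at 1:1:1, ~1 ng each. Two-electrode voltage clamp was done in frog Ringer (HEPES 5 mM, pH 7.4). Currents were scaled to the maximum elicited by 3 mM GABA. Steroid was applied in increasing concentrations to a fixed GABA response of ~0.05 fractional current, with DMSO 0.3% final. Data were fitted to a four-parameter logistic and given as mean ± SEM.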

[4] = biological target: GABA-A receptor; alpha-1/beta-2/gamma-2 (Homo sapiens) (UniProt P14867+P47870+P18507); assay: Efficacy as fractional response (FR) relative to GABA maximal current elicited in Xenopus oocytes; format: functional, cell-based; conditions: Oocyte; in short: as §2

| SMILES | IC50 [1] | Imax [2] | EC50 [3] | Efficacy [4] |
| --- | --- | --- | --- | --- |
| CC(=O)[C@H]1CC[C@H]2[C@@H]3CC[C@H]4C[C@@](O)(C(F)(F)F)CC[C@]4(C)[C@H]3CC[C@]12C | 266 nM | 44% | 390 nM | 0.3 |
| CC(=O)[C@H]1CC[C@H]2[C@@H]3CC[C@H]4C[C@@](O)(CO)CC[C@]4(C)[C@H]3CC[C@]12C | 2130 nM | 101% | ~20000 nM | – |
| COC[C@@]1(O)CC[C@@]2(C)[C@@H](CC[C@@H]3[C@@H]2CC[C@]2(C)[C@@H](C(C)=O)CC[C@@H]32)C1 | 76 nM | 104% | – | – |
| CC(C)(C)OC(=O)c1ncn2c1C1CCCN1C(=O)c1c(Br)cccc1-2 (centres undefined) | 6.1 nM | 27% | – | – |
| CCC[C@@]1(O)CC[C@@]2(C)[C@@H](CC[C@@H]3[C@@H]2CC[C@]2(C)[C@@H](C(C)=O)CC[C@@H]32)C1 | 173 nM | 42% | – | – |
| C#C[C@@]1(O)CC[C@@]2(C)[C@H](CC[C@@H]3[C@@H]2CC[C@]2(C)[C@@H](C(C)=O)CC[C@@H]32)C1 | – | 101% | – | – |
| CN1C(=O)CN=C(c2ccccc2)c2cc(Cl)ccc21 | – | 49% | – | – |
| CC(=O)[C@H]1CC[C@H]2[C@@H]3CC[C@H]4C[C@@](O)(CF)CC[C@]4(C)[C@H]3CC[C@]12C | 228 nM | 79% | – | – |
| CC(=O)[C@H]1CC[C@H]2[C@@H]3CC[C@@H]4C[C@@](O)(CCl)CC[C@]4(C)[C@H]3CC[C@]12C | 243 nM | 103% | – | – |
| C=C[C@@]1(O)CC[C@@]2(C)[C@H](CC[C@@H]3[C@@H]2CC[C@]2(C)[C@@H](C(C)=O)CC[C@@H]32)C1 | 43 nM | 103% | – | – |
| C#CC[C@@]1(O)CC[C@@]2(C)[C@H](CC[C@@H]3[C@@H]2CC[C@]2(C)[C@@H](C(C)=O)CC[C@@H]32)C1 | 214 nM | 101% | – | – |
| CC[C@@]1(O)CC[C@@]2(C)[C@@H](CC[C@@H]3[C@@H]2CC[C@]2(C)[C@@H](C(C)=O)CC[C@@H]32)C1 | 257 nM | 69% | – | – |
| CC(=O)[C@H]1CC[C@H]2[C@@H]3CC[C@@H]4C[C@](C)(O)CC[C@]4(C)[C@H]3CC[C@]12C | – | 104% | – | – |
| CC(=O)[C@H]1CC[C@H]2[C@@H]3CC[C@H]4C[C@@](O)(CBr)CC[C@]4(C)[C@H]3CC[C@]12C | 224 nM | 44% | – | – |
| CC(=O)[C@H]1CC[C@H]2[C@@H]3CC[C@H]4C[C@@](O)(CC(N)=O)CC[C@]4(C)[C@H]3CC[C@]12C | > 10000 nM | 28% | – | – |
| C=CC[C@@]1(O)CC[C@@]2(C)[C@@H](CC[C@@H]3[C@@H]2CC[C@]2(C)[C@@H](C(C)=O)CC[C@@H]32)C1 | 231 nM | 59% | – | – |

| SMILES | IC50 [1] | Imax [2] | EC50 [3] | Efficacy [4] |
| --- | --- | --- | --- | --- |
| CC(=O)[C@H]1CC[C@H]2[C@@H]3CC[C@H]4C[C@@](O)(CN=[N+]=[N-])CC[C@]4(C)[C@H]3CC[C@]12C | 27 nM | 99% | 150 nM | 0.8 |
| CC(=O)[C@H]1CC[C@H]2[C@@H]3CC[C@H]4C[C@@](O)(CN(C)C)CC[C@]4(C)[C@H]3CC[C@]12C | > 10000 nM | 0% | > 50000 nM | – |
| C#CC[C@@]1(O)CC[C@@]2(C)[C@@H](CC[C@@H]3[C@@H]2CC[C@]2(C)[C@@H](C(C)=O)CC[C@@H]32)C1 | 50 nM | 43% | – | – |
| COC[C@@]1(O)CC[C@@]2(C)[C@H](CC[C@@H]3[C@@H]2CC[C@]2(C)[C@@H](C(C)=O)CC[C@@H]32)C1 | 40 nM | 103% | – | – |
| C=CCC[C@@]1(O)CC[C@@]2(C)[C@@H](CC[C@@H]3[C@@H]2CC[C@]2(C)[C@@H](C(C)=O)CC[C@@H]32)C1 | 325 nM | 59% | – | – |
| CC(=O)[C@H]1CC[C@H]2[C@@H]3CC[C@H]4C[C@@](O)(CCl)CC[C@]4(C)[C@H]3CC[C@]12C | 71 nM | 33% | – | – |
| CC(=O)[C@H]1CC[C@H]2[C@@H]3CC[C@H]4C[C@H](O)CC[C@]4(C)[C@H]3CC[C@]12C [BREXANOLONE] | 51 nM | 95% | 160 nM | 0.91 |
| C=C=CC[C@@]1(O)CC[C@@]2(C)[C@@H](CC[C@@H]3[C@@H]2CC[C@]2(C)[C@@H](C(C)=O)CC[C@@H]32)C1 | 365 nM | 57% | – | – |
| CCCOC[C@@]1(O)CC[C@@]2(C)[C@@H](CC[C@@H]3[C@@H]2CC[C@]2(C)[C@@H](C(C)=O)CC[C@@H]32)C1 | 655 nM | 94% | – | – |
| CC(=O)[C@H]1CC[C@H]2[C@@H]3CC[C@H]4C[C@@](O)(CI)CC[C@]4(C)[C@H]3CC[C@]12C | 702 nM | 50% | – | – |
| CCOC[C@@]1(O)CC[C@@]2(C)[C@@H](CC[C@@H]3[C@@H]2CC[C@]2(C)[C@@H](C(C)=O)CC[C@@H]32)C1 | 230 nM | 104% | – | – |
| CC(=O)[C@H]1CC[C@H]2[C@@H]3CC[C@H]4C[C@](C)(O)CC[C@]4(C)[C@H]3CC[C@]12C [GANAXOLONE] | 80 nM | 94% | 260 nM | 0.8 |
| CC[C@@]1(O)CC[C@@]2(C)[C@H](CC[C@@H]3[C@@H]2CC[C@]2(C)[C@@H](C(C)=O)CC[C@@H]32)C1 | 135 nM | 95% | – | – |
| C=C[C@@]1(O)CC[C@@]2(C)[C@@H](CC[C@@H]3[C@@H]2CC[C@]2(C)[C@@H](C(C)=O)CC[C@@H]32)C1 | 120 nM | 94% | – | – |
| C#C[C@@]1(O)CC[C@@]2(C)[C@@H](CC[C@@H]3[C@@H]2CC[C@]2(C)[C@@H](C(C)=O)CC[C@@H]32)C1 | 64 nM | 93% | – | – |
